Assay results as given in ChEMBL document CHEMBL1687778, “Genetic determinants involved in the susceptibility of Pseudomonas aeruginosa to beta-lactam antibiotics” (2010).
≈ marks a conversion by molar mass, not a printed value.

How the values were obtained:
Type in all cases: functional
[1] = tested on: Pseudomonas aeruginosa; experiment: Antimicrobial activity against Pseudomonas aeruginosa PA14 PA4527 harboring pilC mutant gene by Etest method
Procedure, shortened: (§1)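 Etest MIC. Overnight LB cultures at 37°C were diluted in sterile 0.85% NaCl to about 1 × 10^7 CFU/ml. 100 µl was spread on Mueller-Hinton agar, one strip was placed per plate, and plates were incubated at 37°C for 18 h. Equal cell numbers were seeded per plate, and results were verified in triplicate. PA14 wild type was included in each set as a susceptibility control.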

[2] = tested on: Pseudomonas aeruginosa; experiment: Antimicrobial activity against Pseudomonas aeruginosa PA14 PA4459 harboring mutation in Conserved hypothetical protein by Etest method; procedure, shortened: as §1
[3] = tested on: Pseudomonas aeruginosa; experiment: Antimicrobial activity against Pseudomonas aeruginosa PA14 PA0011 harboring mutation in putative 2-OH-lauroyltransferase by Etest method
Procedure, shortened: (§2)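 Overnight LB cultures (37°C) diluted in sterile 0.85% NaCl to about 1 × 10^7 CFU/ml. 100 µl spread on Mueller-Hinton agar, one Etest strip per plate, 18 h at 37°C. Ceftazidime, imipenem and meropenem tested. Wild-type PA14 plate included in each set. Each mutant verified in triplicate.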

[4] = tested on: Pseudomonas aeruginosa; experiment: Antimicrobial activity against Pseudomonas aeruginosa PA14 PA2970 harboring rpmF mutant gene by Etest method; procedure, shortened: as §2
[5] = tested on: Pseudomonas aeruginosa; experiment: Antimicrobial activity against Pseudomonas aeruginosa PA14 PA1195 harboring mutation in putative dimethylarginine dimethylaminohydrolase by Etest method; procedure, shortened: as §2
[6] = tested on: Pseudomonas aeruginosa; experiment: Antimicrobial activity against Pseudomonas aeruginosa PA14 PA0503 harboring mutation in Putative biotin synthesis protein BioC by Etest method; procedure, shortened: as §2
[7] = tested on: Pseudomonas aeruginosa; experiment: Antimicrobial activity against Pseudomonas aeruginosa PA14 PA3704 harboring wspE mutant gene by Etest method; procedure, shortened: as §1
[8] = tested on: Pseudomonas aeruginosa; experiment: Antimicrobial activity against Pseudomonas aeruginosa PA14 PA3620 harboring mutS mutant gene by Etest method; procedure, shortened: as §1
[9] = tested on: Pseudomonas aeruginosa; experiment: Antimicrobial activity against Pseudomonas aeruginosa PA14 PA5443 harboring uvrD mutant gene by Etest method; procedure, shortened: as §1
[10] = tested on: Pseudomonas aeruginosa; experiment: Antimicrobial activity against Pseudomonas aeruginosa PA14 PA0427 harboring oprM mutant gene by Etest method; procedure, shortened: as §2
[11] = tested on: Pseudomonas aeruginosa; experiment: Antimicrobial activity against Pseudomonas aeruginosa PA14 PA0667 harboring mutation in putative metallopeptidase by Etest method; procedure, shortened: as §2
[12] = tested on: Pseudomonas aeruginosa; experiment: Antimicrobial activity against Pseudomonas aeruginosa PA14 PA4269 harboring rpoC mutant gene by Etest method; procedure, shortened: as §1
[13] = tested on: Pseudomonas aeruginosa; experiment: Antimicrobial activity against Pseudomonas aeruginosa PA14 PA4402 harboring argJ mutant gene by Etest method; procedure, shortened: as §1
[14] = tested on: Pseudomonas aeruginosa; experiment: Antimicrobial activity against Pseudomonas aeruginosa PA14 PA3589 harboring mutation in acetyl-coenzyme A (CoA) acetyltransferase (thiolase) by Etest method; procedure, shortened: as §1
[15] = tested on: Pseudomonas aeruginosa; experiment: Antimicrobial activity against Pseudomonas aeruginosa PA14 PA5005 harboring mutation in putative carbamoyltransferase by Etest method; procedure, shortened: as §1
[16] = tested on: Pseudomonas aeruginosa; experiment: Antimicrobial activity against Pseudomonas aeruginosa PA14 PA0479 harboring mutation in putative transcriptional regulator, LysR family by Etest method; procedure, shortened: as §2
[17] = tested on: Pseudomonas aeruginosa; experiment: Antimicrobial activity against Pseudomonas aeruginosa PA14 PA0401 harboring mutation in Noncatalytic dihydroorotase-like protein by Etest method; procedure, shortened: as §2
[18] = tested on: Pseudomonas aeruginosa; experiment: Antimicrobial activity against Pseudomonas aeruginosa PA14 PA1553 harboring mutation in putative cytochrome c oxidase, cbb3 type, subunit II by Etest method; procedure, shortened: as §2
[19] = tested on: Pseudomonas aeruginosa; experiment: Antimicrobial activity against Pseudomonas aeruginosa PA14 PA14_23420 harboring mutation in putative zinc-binding dehydrogenase by Etest method; procedure, shortened: as §2
[20] = tested on: Pseudomonas aeruginosa; experiment: Antimicrobial activity against Pseudomonas aeruginosa PA14 PA5174 harboring mutation in putative beta-ketoacyl synthase by Etest method; procedure, shortened: as §1
[21] = tested on: Pseudomonas aeruginosa; experiment: Antimicrobial activity against Pseudomonas aeruginosa PA14 PA5000 harboring wapR mutant gene by Etest method; procedure, shortened: as §1
[22] = tested on: Pseudomonas aeruginosa; experiment: Antimicrobial activity against Pseudomonas aeruginosa PA14 PA0420 harboring bioA mutant gene by Etest method; procedure, shortened: as §2
[23] = tested on: Pseudomonas aeruginosa; experiment: Antimicrobial activity against Pseudomonas aeruginosa PA14 PA14_06490 harboring mutation in hypothetical protein by Etest method; procedure, shortened: as §2
[24] = tested on: Pseudomonas aeruginosa; experiment: Antimicrobial activity against Pseudomonas aeruginosa PA14 PA3262 harboring fklB mutant gene by Etest method; procedure, shortened: as §1
[25] = tested on: Pseudomonas aeruginosa; experiment: Antimicrobial activity against Pseudomonas aeruginosa PA14 PA14_07490/07510 harboring mutation in intergenic region by Etest method; procedure, shortened: as §2
[26] = tested on: Pseudomonas aeruginosa; experiment: Antimicrobial activity against Pseudomonas aeruginosa PA14 PA4005 harboring mutation in conserved hypothetical protein by Etest method; procedure, shortened: as §1
[27] = tested on: Pseudomonas aeruginosa; experiment: Antimicrobial activity against Pseudomonas aeruginosa PA14 PA4393 harboring mutation in putative permease by Etest method; procedure, shortened: as §1
[28] = tested on: Pseudomonas aeruginosa; experiment: Antimicrobial activity against Pseudomonas aeruginosa PA14 PA3247 harboring mutation in putative aspartyl aminopeptidase by Etest method; procedure, shortened: as §2
[29] = tested on: Pseudomonas aeruginosa; experiment: Antimicrobial activity against Pseudomonas aeruginosa PA14 PA2963 harboring mutation in putative aminodeoxychorismate lyase by Etest method; procedure, shortened: as §2
[30] = tested on: Pseudomonas aeruginosa; experiment: Antimicrobial activity against Pseudomonas aeruginosa PA14 PA3978 harboring mutation in hypothetical protein by Etest method; procedure, shortened: as §1
[31] = tested on: Pseudomonas aeruginosa; experiment: Antimicrobial activity against Pseudomonas aeruginosa PA14 PA4069 harboring mutation in putative dTDP-4-rhamnose reductase-related protein by Etest method; procedure, shortened: as §1
[32] = tested on: Pseudomonas aeruginosa; experiment: Antimicrobial activity against Pseudomonas aeruginosa PA14 PA4550 harboring fimU mutant gene by Etest method; procedure, shortened: as §1
[33] = tested on: Pseudomonas aeruginosa; experiment: Antimicrobial activity against Pseudomonas aeruginosa PA14 PA2128 harboring cupA1 mutant gene by Etest method; procedure, shortened: as §2
[34] = tested on: Pseudomonas aeruginosa; experiment: Antimicrobial activity against Pseudomonas aeruginosa PA14 PA5038 harboring aroB mutant gene by Etest method; procedure, shortened: as §1
[35] = tested on: Pseudomonas aeruginosa; experiment: Antimicrobial activity against Pseudomonas aeruginosa PA14 PA3721 harboring nalC mutant gene by Etest method; procedure, shortened: as §1
[36] = tested on: Pseudomonas aeruginosa; experiment: Antimicrobial activity against Pseudomonas aeruginosa PA14 PA0807 harboring ampDh3 mutant gene by Etest method; procedure, shortened: as §2
[37] = tested on: Pseudomonas aeruginosa; experiment: Antimicrobial activity against Pseudomonas aeruginosa PA14 PA0908 harboring mutation in hypothetical protein by Etest method; procedure, shortened: as §2
[38] = tested on: Pseudomonas aeruginosa; experiment: Antimicrobial activity against Pseudomonas aeruginosa PA14 PA3145 harboring wbpL mutant gene by Etest method; procedure, shortened: as §2
[39] = tested on: Pseudomonas aeruginosa; experiment: Antimicrobial activity against Pseudomonas aeruginosa PA14 PA5001 harboring mutation in conserved hypothetical protein by Etest method; procedure, shortened: as §1
[40] = tested on: Pseudomonas aeruginosa; experiment: Antimicrobial activity against Pseudomonas aeruginosa PA14 PA3259 harboring mutation in conserved hypothetical protein by Etest method; procedure, shortened: as §1
[41] = tested on: Pseudomonas aeruginosa; experiment: Antimicrobial activity against Pseudomonas aeruginosa PA14 PA3520 harboring mutation in putative periplasmic metal-binding protein by Etest method; procedure, shortened: as §1
[42] = tested on: Pseudomonas aeruginosa; experiment: Antimicrobial activity against Pseudomonas aeruginosa PA14 PA4007 harboring proA mutant gene by Etest method; procedure, shortened: as §1
[43] = tested on: Pseudomonas aeruginosa; experiment: Antimicrobial activity against Pseudomonas aeruginosa PA14 PA4946 harboring mutL mutant gene by Etest method; procedure, shortened: as §1
[44] = tested on: Pseudomonas aeruginosa; experiment: Antimicrobial activity against Pseudomonas aeruginosa PA14 PA5288 harboring glnK mutant gene by Etest method; procedure, shortened: as §1
[45] = tested on: Pseudomonas aeruginosa; experiment: Antimicrobial activity against Pseudomonas aeruginosa PA14 PA4753 harboring mutation in putative RNA-binding protein by Etest method; procedure, shortened: as §1
[46] = tested on: Pseudomonas aeruginosa; experiment: Antimicrobial activity against Pseudomonas aeruginosa PA14 PA3649 harboring mutation in putative membrane-associated zinc metalloprotease by Etest method; procedure, shortened: as §1
[47] = tested on: Pseudomonas aeruginosa; experiment: Antimicrobial activity against Pseudomonas aeruginosa PA14 PA2023 harboring galU mutant gene by Etest method; procedure, shortened: as §2

C[C@@H](O)[C@H]1C(=O)N2C(C(=O)O)=C(SCCNC=N)C[C@H]12 [IMIPENEM ANHYDROUS]
MIC [1]: 0.38 µg/mL (≈ 1.27 µM) | MIC [2]: 0.25 µg/mL (≈ 0.835 µM) | MIC [3]: 0.38 µg/mL (≈ 1.27 µM) | MIC [4]: 0.5 µg/mL (≈ 1.67 µM) | MIC [5]: 0.38 µg/mL (≈ 1.27 µM) | MIC [6]: 0.19 µg/mL (≈ 0.635 µM) | MIC [7]: 0.5 µg/mL (≈ 1.67 µM) | MIC [8]: 0.38 µg/mL (≈ 1.27 µM) | MIC [9]: 0.5 µg/mL (≈ 1.67 µM) | MIC [10]: 0.38 µg/mL (≈ 1.27 µM) | MIC [11]: 0.5 µg/mL (≈ 1.67 µM) | MIC [12]: 0.5 µg/mL (≈ 1.67 µM) | MIC [13]: 0.38 µg/mL (≈ 1.27 µM) | MIC [14]: 0.5 µg/mL (≈ 1.67 µM) | MIC [15]: 0.25 µg/mL (≈ 0.835 µM) | MIC [16]: 1 µg/mL (≈ 3.34 µM) | MIC [17]: 0.38 µg/mL (≈ 1.27 µM) | MIC [18]: 1 µg/mL (≈ 3.34 µM) | MIC [19]: 0.38 µg/mL (≈ 1.27 µM) | MIC [20]: 0.125 µg/mL (≈ 0.418 µM) | MIC [21]: 0.5 µg/mL (≈ 1.67 µM) | MIC [22]: 0.125 µg/mL (≈ 0.418 µM) | MIC [23]: 0.38 µg/mL (≈ 1.27 µM) | MIC [24]: 0.25 µg/mL (≈ 0.835 µM) | MIC [25]: 0.5 µg/mL (≈ 1.67 µM) | MIC [26]: 0.064 µg/mL (≈ 0.214 µM) | MIC [27]: 0.25 µg/mL (≈ 0.835 µM) | MIC [28]: 0.38 µg/mL (≈ 1.27 µM) | MIC [29]: 0.25 µg/mL (≈ 0.835 µM) | MIC [30]: 0.094 µg/mL (≈ 0.314 µM) | MIC [31]: 0.25 µg/mL (≈ 0.835 µM) | MIC [32]: 0.5 µg/mL (≈ 1.67 µM) | MIC [33]: 0.38 µg/mL (≈ 1.27 µM) | MIC [34]: 0.38 µg/mL (≈ 1.27 µM) | MIC [35]: 0.5 µg/mL (≈ 1.67 µM) | MIC [36]: 1 µg/mL (≈ 3.34 µM) | MIC [37]: 1.5 µg/mL (≈ 5.01 µM) | MIC [38]: 0.38 µg/mL (≈ 1.27 µM) | MIC [39]: 0.38 µg/mL (≈ 1.27 µM) | MIC [40]: 0.5 µg/mL (≈ 1.67 µM) | MIC [41]: 0.5 µg/mL (≈ 1.67 µM) | MIC [42]: 0.19 µg/mL (≈ 0.635 µM) | MIC [43]: 0.38 µg/mL (≈ 1.27 µM) | MIC [44]: 0.25 µg/mL (≈ 0.835 µM) | MIC [45]: 0.5 µg/mL (≈ 1.67 µM) | MIC [46]: 0.25 µg/mL (≈ 0.835 µM) | MIC [47]: 0.094 µg/mL (≈ 0.314 µM)
